Sampled rows, rich in hits. Any-hit rate of the full collection: about 5%.
T cruzi repl – inhibitors of intracellular T. cruzi growth, primary screen, luminescence, NIH3T3 host cells. actives 1.4% (n = 300,000). T. cruzi beta-gal in NIH3T3, 90 h. inhibition, % (concentration not given with the values);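 active means mean inhibition across valid replicates above about 55%, limit read from the data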;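 further: signal also drops with host cell toxicity which is not excluded here; 0% = plate median of DMSO wells and 100% = zero luminescence signal; higher percent means less beta-gal luminescence so fewer parasites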
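Assay system: NIH/3T3 fibroblasts plus reporter T. cruzi. Amount: NIH/3T3 cells, 5,000 per well. Buffer or medium: DMEM, 2% fetal bovine serum. Doses: compound pinned at 50 nL/well, DMSO. Schedule: ≥90 h infection period, 3 h prior cell attachment. Signal: luminescent β-galactosidase signal after 60 min lysis. Read-out: parasite load inhibition, %.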
UPR XBP1 act – activators of adaptive XBP1 UPR arm, primary screen, cell-based, CHO-XBP1 luciferase reporter, luminescence, uHTS | actives 0.33% (n = 330,000) | activation, % at 20 µM | IRE1-XBP1 UPR activation; percent of tunicamycin response, DMSO as zero;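 active means versus positive control, 20 µM dose yields 30% or more activation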;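 further: 100% = tunicamycin at 10 µg/mL and 0% = DMSO only wells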
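incubation = overnight seeding at 37 °C, 6 h compound treatment at 37 °C | assay system = CHO-XBP1 cells stably carrying IRE1-XBP1-driven luciferase reporter | input = 1000 cells per well | detection = luciferase luminescence | dosing = single point, 20 µM final compound, 1% DMSO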
Mdm2 MdmX PPI – inhibitors of human Mdm2-MdmX association, primary screen, cell-based, luminescence, split luciferase, SaOS-2, uHTS; inhibition, % at 8 µM; actives 3% (n = 330,000); SaOS-2 split-luciferase Mdm2/MdmX complementation; Protein Mdm4 (Homo sapiens) + E3 ubiquitin-protein ligase Mdm2 (Homo sapiens), …; AID 485346, 2010;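 active means inhibition of at least 50% at 8 µM in the primary screen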
Target sequence (O15151 whole entry, looked up): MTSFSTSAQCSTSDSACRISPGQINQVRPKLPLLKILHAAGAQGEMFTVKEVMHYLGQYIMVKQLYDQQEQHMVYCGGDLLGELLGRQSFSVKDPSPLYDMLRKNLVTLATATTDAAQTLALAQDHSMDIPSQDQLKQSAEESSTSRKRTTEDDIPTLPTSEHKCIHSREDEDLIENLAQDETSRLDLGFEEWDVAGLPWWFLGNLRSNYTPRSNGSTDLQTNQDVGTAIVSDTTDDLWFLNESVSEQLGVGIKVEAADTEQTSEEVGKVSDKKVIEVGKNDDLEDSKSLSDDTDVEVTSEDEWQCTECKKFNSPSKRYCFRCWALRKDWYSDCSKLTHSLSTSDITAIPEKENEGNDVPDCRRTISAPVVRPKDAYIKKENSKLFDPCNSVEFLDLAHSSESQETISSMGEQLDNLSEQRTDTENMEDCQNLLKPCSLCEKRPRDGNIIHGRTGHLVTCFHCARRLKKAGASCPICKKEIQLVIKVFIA
Target sequence (Q00987 whole entry, looked up): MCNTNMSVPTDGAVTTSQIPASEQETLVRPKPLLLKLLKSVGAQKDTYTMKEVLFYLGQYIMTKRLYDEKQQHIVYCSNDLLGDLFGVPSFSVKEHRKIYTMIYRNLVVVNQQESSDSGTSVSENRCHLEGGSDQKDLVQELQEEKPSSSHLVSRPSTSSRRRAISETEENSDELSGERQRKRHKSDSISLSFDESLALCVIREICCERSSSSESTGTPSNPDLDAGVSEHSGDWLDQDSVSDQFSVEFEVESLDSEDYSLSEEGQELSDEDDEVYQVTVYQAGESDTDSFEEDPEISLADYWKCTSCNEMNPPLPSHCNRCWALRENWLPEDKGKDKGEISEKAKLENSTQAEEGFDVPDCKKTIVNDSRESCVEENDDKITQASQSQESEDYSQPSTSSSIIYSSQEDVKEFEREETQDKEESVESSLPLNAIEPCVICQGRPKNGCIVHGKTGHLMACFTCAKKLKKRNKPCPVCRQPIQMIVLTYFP
CSC inhib – cancer stem cell viability inhibitors, primary screen, luminescence. cancer stem cell-like cells viability. inhibition, % at 7.5 µM. actives 1.1% (n = 300,000). AID 2717, 2010; in the data active means inhibition above about 75%; tested in HMLE shEcad cells
Beta apoptosis – inhibitors of cytokine-induced beta cell apoptosis, primary screen, luminescence; INS-1E cytokine-induced death, ATP luminescence, 48 h; percent of positive-control rescue, neutral wells zero; protection from apoptosis, % (no concentration beside the values); actives 0.8% (n = 300,000);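 active means Every replicate reaches about 75%, or at least half do and their mean reaches it too, limit read from the data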;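 further: 0% = cytokine-treated negative control wells and 100% = positive control rescue; higher means more ATP so stronger rescue from cytokine killing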
UPR CHOP act – activators of apoptotic CHOP UPR arm, primary screen, cell-based, CHO-CHOP luciferase reporter, luminescence, uHTS; AID 449763, 2010; activation, % at 10 µM; actives 0.34% (n = 330,000); UPR activation; percent of tunicamycin response over DMSO baseline;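 active means at 10 µM dose, activation of 40% or more, normalized to positive control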;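 further: 100% = tunicamycin at 10 µg/mL and 0% = DMSO alone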
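System: CHO-CHOP luciferase reporter cell line | Buffer or medium: F12 medium containing 10% fetal bovine serum | Doses: One dose, 10 µM in 0.5% DMSO | Times: 6 h compound exposure at 37 °C after overnight seeding | Signal: Luciferase luminescence | Read-out: % activation vs tunicamycin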
An asterisk follows results filed as active; · = no result shown.

SMILES	T cruzi repl	UPR XBP1 act	Mdm2 MdmX PPI	CSC inhib	Beta apoptosis	UPR CHOP act
CC(C)NC(=O)C1CCN(C2CCN(Cc3ccc4cccc(F)c4n3)CC2)CC1	9	-1	-4	-3	-3	1
Cc1ccc(-c2cc(C(=O)Nc3ccc(S(=O)(=O)Nc4cc(C)on4)cc3)c3ccccc3n2)c(C)c1	-14	-4	12	8	-4	-2
COc1cc(OC)cc(-c2cc3nc4c(c(N5CCN(c6ncccn6)CC5)n3n2)CCCC4)c1	60*	14	38	-6	16	2
C/C(=N\NC(=S)Nc1ccccc1C)c1ccc(O)cc1	12	-1	-10	33	5	4
CCOC(=O)c1c(C)[nH]c(C(=O)COC(=O)CSCC(=O)N(CC)CC)c1C	3	2	25	3	1	0
COC(=O)c1cc(-c2cccc(OC)c2)c2c(=O)[nH]c(=O)n(C)c2n1	9	10	29	6	-7	-1
N#Cc1c(N2CCOCC2)nc(N2CCCCC2)c2c1CCN(C1CCCCC1)C2	71*	-4	7	2	5	1
Cc1onc(-c2c(F)cccc2Cl)c1C(=O)Nc1cccc(S(=O)(=O)NCc2ccco2)c1	10	-2	32	2	1	-1
COC(=O)c1ccc(-c2nc(CN3CCN(Cc4cccc(C)c4)CC3)c(C)o2)cc1	57*	-2	19	-5	-7	0
COc1ccc2c(C)nc(Nc3nc(C)c(C)c(=O)[nH]3)nc2c1	1	8	25	106*	52	-1
Cc1ccc(C=Nc2ccccc2C(N)=O)s1	-46	3	29	78*	8	5
Cc1ccc(CCN2CC(C(=O)NCCCN(C)Cc3ccccc3)CC2=O)cc1 (centres undefined)	63*	1	4	-5	-9	-4
Cc1ccc(C)c(NC(=S)N2CCC(c3nc4ccccc4s3)CC2)c1	60*	2	9	7	-8	1
C#CCOCCOCCOCCNc1nc(N2CCN(C(=O)CCCCCCCCCCNC(=O)[C@H](CO)n3cc(CCCCCN)nn3)CC2)nc(N2CCN(C(=O)CCCCCCCCCCNC(=O)[C@H](CCCN=C(N)N)n3cc(C[C@@H](C)CC)nn3)CC2)n1	·	3	10	12	89*	0
O=C1c2cccc3cccc(c23)C(=O)N1CCN1CCN(C(=S)Nc2ccc(F)cc2)CC1	5	26	33	26	5	43*
Cc1cc(C)c(S(=O)(=O)N2CCN(c3ccc([N+](=O)[O-])c(-n4nc(C)cc4C)c3)CC2)c(C)c1	61*	-1	18	2	6	-2
COc1ccc(-c2ccc3c(c2)c(-c2cccs2)c(-c2cc(OC)cc(OC)c2)n3C)cc1	·	0	14	-13	-3	0
Cc1ccc(NS(=O)(=O)c2cc3c4c(cccc4c2)C(=O)NC3=O)cc1C	16	-3	40	79*	14	-3
CCCC1(c2ccccc2)NC(=O)N(CC(=O)Nc2cc(C)ccc2OC)C1=O (centres undefined)	16	1	-38	-19	93*	0
CCCCN(C)CCCNC(=O)C1(O)c2ccccc2NC(=O)N1c1ccc(Cl)cc1 (centres undefined)	-2	-2	-17	7	-4	0
COC(=O)c1c(NC(=O)/C=C/c2ccc3c(c2)OCO3)sc(C)c1C	-5	1	4	103*	-5	-2
CC1CCCCN1CCCNC(=O)C1CCCN(c2ncnc3c2nc2n3CCCCC2)C1 (centres undefined)	-27	-2	7	-11	-7	1
CCN(C1CCCCC1)S(=O)(=O)c1ccc(S(=O)(=O)N(CC(=O)Nc2ccccc2)C2CC2)cc1	55*	-3	13	·	15	-1
NC(=O)NC(=O)COC(=O)c1ccc(Cl)c(S(=O)(=O)N(Cc2ccccc2)c2ccc(Cl)cc2)c1	5	1	-7	86*	-13	-2
Cc1ccc(S(=O)(=O)c2ccccc2)cc1S	62*	4	-1	11	-9	-1
SMILES	T cruzi repl	UPR XBP1 act	Mdm2 MdmX PPI	CSC inhib	Beta apoptosis	UPR CHOP act
COc1ccc(-n2c(-c3ccc(Cl)cc3)c[n+]3c2CCCCC3)cc1	54	0	23	20	125*	-2
CCN(CC(O)CON=C1c2ccccc2-c2ccccc21)S(=O)(=O)c1ccc(Cl)cc1 (centres undefined)	62*	-1	12	40	24	3
O=C(C[C@H]1C/C=C\C[C@@H](Cc2ccc(F)cc2)C(=O)OC[C@@H]2CCCN2C1=O)NCCO	·	-2	-4	-16	0	-2
COc1ccc(S(=O)(=O)Nc2cc(SCC(=O)O)c(O)c3ccccc23)cc1	4	0	20	37	94*	-1
Cc1cccc(N=C2N=C(N)c3ccccc32)c1	-8	1	48	-2	-6	-2
COc1ccc(NS(=O)(=O)c2ccc(N3CCOCC3)c(NC(=O)c3ccc(F)cc3)c2)cc1	-33	-2	2	23	8	4
CN(C)C(=O)c1ccc(NC(=O)c2cccnc2)cc1	-5	3	4	-3	96*	3
Cc1ccc(S(=O)(=O)CC(=O)N(CCCN(C)C)c2nc3ccc(C)cc3s2)cc1	65*	-2	8	7	-5	-2
CCCC[C@@H]1CNCCN1CCc1cc(C(F)(F)F)cc(C(F)(F)F)c1	30	3	9	15	1	0
CC(/C=N/NC(=O)c1cc(-c2ccc(C)s2)[nH]n1)=C\c1ccccc1	-45	8	49	87*	20	1
COc1ccc(NC(=O)Cn2nnc(C(=O)NCc3ccccc3)c2N)cc1Cl	-13	4	26	-4	5	2
O=C(O)c1cc(S(=O)(=O)N2CCCCC2)ccc1N1CCCCC1	·	-2	-15	-7	-3	1
CCNC(=S)Nc1ccc(Cl)c([N+](=O)[O-])c1	7	-2	-1	13	2	1
COc1cc2c(=O)n(Cc3ccco3)c(=O)n(CC(=O)c3ccc(Br)cc3)c2cc1OC	12	10	47	-7	2	0
CCN(C[C@H]1N[C@@](Cc2ccccc2)(C(=O)OC)[C@H]2C(=O)N(Cc3ccccc3)C(=O)[C@@H]12)C(=O)COc1ccccc1	·	-1	-1	-7	-3	1
COc1ccc(-n2c(=S)[nH]c3cc(C(=O)Nc4ccccc4OC)ccc3c2=O)cc1	-19	32*	40	-12	77*	5
Fc1ccccc1CSc1ncnc2sc3c(c12)CCCC3	18	0	-19	18	1	-2
COc1ccc(OC)c(C(=O)CSc2nccc(-c3ccc(Br)cc3)n2)c1	29	5	23	79*	-8	-1

From PubChem
